Sampled rows, rich in hits. Any-hit rate of the full collection: about 2.3%.
PLCg1 inh: PLC-gamma1 (human) inhibition, primary screen. P19174. purified PLC-gamma1, fluorogenic substrate, fluorescence. inhibition, % at 12.2 µM. actives 0.84% (n = 370,000). AID 720700; in the data active means inhibition above about 9.5%
ADAM10 inh: ADAM10 inhibition, QFRET primary screen | O14672 | recombinant ADAM10, EDANS/DABCYL FRET peptide cleavage, 3 h | inhibition, % at 7 µM | actives 0.62% (n = 370,000);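 active means inhibition above a per-campaign cutoff equal to the mean of compounds falling between control-based bounds plus 3 SD, cut at about 20% in these data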
ADAM17 inh: inhibitors of human ADAM17; P78536; recombinant ADAM17, EDANS/DABCYL FRET peptide cleavage; inhibition, % at 6.95 µM; actives 0.83% (n = 370,000); AID 720648;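 active means inhibition above the mean of compounds lying between control limits plus 3 SD, set per campaign, cut at about 8.5% in these data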
PLC-beta3 inh: inhibitors of human phospholipase C beta3. Purified PLC-beta3, fluorogenic substrate, fluorescence. inhibition, % at 12.2 µM. actives 0.18% (n = 370,000)
Tn6 DDE FP: DD(E)-Tn6 binding inhibition, primary FP screen; inhibition, % at 8.3 µM; actives 0.21% (n = 370,000); Fibrin DD(E) TRITC-Tn6 fluorescence polarization displacement; AID 720509; P02675;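 active means inhibition above a per-campaign cutoff: mean of compounds within control limits plus 3 SD, cut at about 15% in these data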
Target sequence (P02675 whole entry, looked up): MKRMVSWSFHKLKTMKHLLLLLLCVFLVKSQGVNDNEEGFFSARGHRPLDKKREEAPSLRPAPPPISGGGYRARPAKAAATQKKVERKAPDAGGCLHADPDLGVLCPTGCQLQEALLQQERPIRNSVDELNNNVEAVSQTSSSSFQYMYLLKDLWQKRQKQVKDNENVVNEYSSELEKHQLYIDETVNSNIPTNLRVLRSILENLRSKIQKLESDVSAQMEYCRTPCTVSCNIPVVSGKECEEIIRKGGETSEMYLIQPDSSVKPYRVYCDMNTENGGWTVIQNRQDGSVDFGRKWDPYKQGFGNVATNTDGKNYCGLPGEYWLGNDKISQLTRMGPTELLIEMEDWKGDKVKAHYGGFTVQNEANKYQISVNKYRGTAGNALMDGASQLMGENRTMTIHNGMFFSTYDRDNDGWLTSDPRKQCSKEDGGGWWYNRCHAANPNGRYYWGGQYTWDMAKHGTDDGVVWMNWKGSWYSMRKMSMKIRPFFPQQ
Tn7 DDE FP: DD(E)-Tn7 binding inhibition, primary FP screen; P02675; inhibition, % at 8.3 µM; actives 0.13% (n = 370,000); FP displacement of FITC-Tn7 peptide from fibrin DD(E); 0% = median of compound wells per plate;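 active means inhibition above the mean of compounds falling within the control limits plus 3 SD of them, cut at about 14% in these data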
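Test system – human fibrin DD(E) · Times – 10 min preincubation, 3 h with tracer, room temperature · Detection – fluorescence polarization of the labelled Tn7 tracer · Measure – percent inhibition normalized to high-control wells · Benchmarks – high control wells with 10 µM unlabelled Aha-Tn7 peptide (full inhibition) · Repeats – singlicate testing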
PLCg1 ctr: inhibits human PLC-gamma1 in PLC-beta3 counter-screen. shares compounds with PLCg1 inh. purified PLC-gamma1, fluorogenic substrate, fluorescence. inhibition, % at 12.3 µM. actives 3.1% (n = 3,300). AID 743258; in the data active means inhibition above about 9.5%
PLCbeta3 conf: human PLC-beta3 inhibition, confirmation; shares compounds with PLCg1 inh; purified PLC-beta3, fluorogenic substrate fluorescence; inhibition, % at 12.3 µM; actives 1% (n = 3,300)
Hits are given with their value; - = inactive; . = not tested or not shown. Unless noted, no stated cut-off is given here; in the data, active means inhibition above about 11%; inactive means the rest.

SMILES | PLCg1 inh | ADAM10 inh | ADAM17 inh | PLC-beta3 inh | Tn6 DDE FP | Tn7 DDE FP | PLCg1 ctr | PLCbeta3 conf
Nc1cc(N2CCCCC2)c(Cl)cc1[N+](=O)[O-] | - | - | - | - | - | - | . | .
C(=NOCc1ccccc1)c1ccncc1 | 10 | - | - | - | - | - | - | -
O=S(=O)(CC1NCc2cc(F)ccc21)NCCc1ccccc1 (centres undefined) | - | - | - | - | - | - | . | .
Cc1ccc(S(=O)(=O)CCC(=O)N(CCCN2CCOCC2)c2nc3ccccc3s2)cc1 | 13 | - | - | - | - | - | - | -
CN(Cc1ccccc1F)C(=O)CCCNC(=O)c1ccc(Cl)cc1 | 11 | - | - | - | - | - | - | -
CCCCCCCCCCOC(=O)Cn1c(COc2ccc(Cl)cc2)[n+](C)c2ccccc21 | 13 | - | - | - | - | - | - | -
Cc1c(C(=O)N/N=C/c2cccs2)nnn1-c1nonc1N | 11.5 | - | - | - | - | - | - | -
O=S(=O)(N1CCOCC1)N1CCCN(S(=O)(=O)N2CCOCC2)CC1 | 11 | - | - | - | - | - | - | -
CCc1cccc(NC(=S)Nc2ccc(CN3CCOCC3)cc2)c1 | 9.8 | - | - | - | - | - | - | -
Cc1cccc(Cn2cc(CN3CC(N(C)CCCOC(=O)c4cc(C)cc(C)c4)CS3(=O)=O)nn2)c1 (centres undefined) | - | - | - | - | - | - | . | .
CCNc1nc(NCC)n2c(SC(C(=O)Nc3cc(C)ccc3C)c3ccccc3)nnc2n1 (centres undefined) | - | - | - | - | - | - | . | .
CCOC(=O)C1(CCc2ccccc2)CCN(Cc2ccccn2)CC1 | 9.9 | - | - | - | - | - | - | -
Cc1cccc(NC(=O)c2cc(S(=O)(=O)c3ccccc3)ccc2Cl)c1 | 11.1 | - | - | - | - | - | - | -
O=C(Nc1ccncc1)c1ccc2c(c1)C(=O)N(CC1CCCO1)C2=O (centres undefined) | 11 | - | - | - | - | - | - | -
O=C(CSc1nc2ncccc2[nH]1)N1CCOCC1 | - | - | - | - | - | - | . | .
CCn1cc(C(=O)OC)c(=O)c2cc(S(=O)(=O)N(C)C3CCCCC3)ccc21 | - | - | - | - | - | - | . | .
Cn1c(=O)c2c(nc(N3CCN(c4ccccn4)CC3)n2Cc2ccc(Cl)cc2Cl)n(C)c1=O | 11 | - | - | - | - | - | - | -
O=C([C@@H]1C[C@H]1c1ccccc1)N1CC[C@H]2[C@H](CCCN2Cc2ccccc2)C1 | - | - | - | - | - | - | . | .
COc1ccc(C(=O)COC(=O)[C@H](C)Nc2ccc(C(F)(F)F)cc2[N+](=O)[O-])cc1 | 11.5 | - | - | - | - | - | - | -
O=C(Cn1c(=O)oc2cc(S(=O)(=O)N3CCc4ccccc43)ccc21)NC1CCCC1 | - | - | - | - | - | - | . | .
COc1ccc(C(=O)N2CCCC2(C)C(=O)O)cc1C(F)(F)F (centres undefined) | - | - | - | - | - | - | . | .
C=CC[C@@H](CC(=O)NCCO)C(=O)N[C@H](COC(=O)[C@H](CC=C)CC(=O)OC(C)(C)C)Cc1c[nH]c2ccccc12 | - | - | - | - | - | - | . | .
CC(NS(C)(=O)=O)C(c1cccs1)N1CCN(c2ccc(F)cc2)CC1 (centres undefined) | - | - | - | - | - | - | . | .
CC1=C2NC(N)=[N+](Cc3ccc4c(c3)OCO4)CC2NOC1 (centres undefined) | - | - | - | - | - | - | . | .
Oc1ccc(N=Nc2ccccc2-c2nn[nH]n2)c(O)c1 | 12.0 | - | - | - | - | - | - | -
SMILES | PLCg1 inh | ADAM10 inh | ADAM17 inh | PLC-beta3 inh | Tn6 DDE FP | Tn7 DDE FP | PLCg1 ctr | PLCbeta3 conf
O=C(Nc1ccc(Cl)c(Cl)c1)Nc1ccc(Br)cc1F | - | - | - | 12 | - | - | - | -
CC(C)[C@H](NC(=O)c1ccccc1)C(=O)OCc1nnc(-c2ccccc2)o1 | 12 | - | - | - | - | - | - | -
CC1=NN(c2ccccc2)C(=O)/C1=C/c1cccc(C)c1 | - | - | - | - | - | - | . | .
N#Cc1cc([N+](=O)[O-])cnc1Nc1ccccc1 | 10 | - | - | 12 | - | - | - | -
CC(O)c1nc2ccccc2n1Cc1ccccc1 (centres undefined) | - | - | - | - | - | - | . | .
COc1cccc(C(=O)Nc2nc(-c3ccc(S(=O)(=O)N4CCOCC4)cc3)cs2)c1 | - | - | - | - | - | - | . | .
Cc1cc(Nc2cccc(Cl)c2Cl)n2ncnc2n1 | 13.2 | - | - | - | - | - | - | -
NC(=O)C1CCN(c2nc(-c3ccc4c(c3)CCO4)cs2)CC1 | - | - | - | - | - | - | . | .
CCN(CC)S(=O)(=O)c1ccc2c(c1)nc(CCC(=O)Nc1ccc3c(c1)OCO3)n2C | - | - | - | - | - | - | . | .
Cc1ccc(NC(=O)CSc2ncn[nH]2)cc1 | - | - | - | - | - | - | . | .
CC(=O)c1ccc(N2CCN(C(=O)c3ccc(Br)cc3)CC2)c(F)c1 | - | - | - | 12 | - | - | - | -
O=C(O)c1[nH]c2ccccc2c1C(c1cc(Cl)cc([N+](=O)[O-])c1O)c1c(C(=O)O)[nH]c2ccccc12 | 16 | - | - | - | - | - | 31 | -
Cc1ccc(S(=O)(=O)N=C2SCCCS2)cc1 | 9.9 | - | - | - | - | - | - | -
O=C(O)c1nc(-c2ccccc2)n(-c2ccccc2)n1 | - | - | - | - | - | - | . | .
Nc1cc(N)c2c(c1)C(=O)c1ccccc1-2 | 9.8 | - | - | - | - | - | - | -
COc1ccccc1CNC(=O)N1CCN(Cc2nc3ccccc3c(=O)[nH]2)CC1 | - | - | - | - | - | - | . | .
O=C(NC(=S)NCc1ccccc1)c1ccccc1F | - | - | - | - | - | - | . | .
CCCCCCCCN1C(=O)[C@@H](CC(=O)N2CCC(c3ccccc3)CC2)C[C@@]2(C(=O)OC)C1=C[C@H](COCc1ccccc1)O[C@@H]2C | - | - | - | - | - | - | . | .
CCOC(=O)c1c(C)[nH]c(C)c1S(=O)(=O)NCCc1ccc(SC)cc1 | - | - | - | - | - | - | . | .
Cc1ccnc(SCc2cc(=O)c(OC(=O)c3ccc(C#N)cc3)co2)n1 | - | - | - | - | - | - | . | .
COc1ccc(NC(=O)N2CCC(c3nc4ccc(Cl)cc4[nH]3)CC2)cc1OC | - | - | - | - | - | - | . | .
O=C(NCCO)C1(C(=O)C2CC2)CC(c2ccccc2C(F)(F)F)=NO1 (centres undefined) | - | - | - | - | - | - | . | .

High-throughput results as filed in PubChem BioAssay.
